High-throughput results deposited in PubChem by several laboratories.
KCNK3 block = human KCNK3 channel inhibition, primary screen; 340,000 compounds, 0.84% hits; AID 602410; B-score at 10 µM; CHO-KCNK3 thallium flux, FluxOR fluorescence; hits give low values;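 active means B-score under library mean minus 4 SD, starting fluorescence ratio at most library mean plus 5 SD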;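 further: more negative B-score means stronger inhibition of thallium flux through KCNK3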
KCNQ1 pot = potentiators or activators of human KCNQ1 potassium channel; 310,000 compounds, 0.35% hits; B-score at 10 µM; CHO-K1 KCNQ1, thallium flux FluxOR fluorescence; hits give high values; AID 2648;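 active means fluorescence ratio B-score, a plate-corrected score, at least three library SD, with initial intensity B-score within 5 SD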
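System: Stable KCNQ1 CHO-K1 line | Incubation: 90 min dye loading and 20 min compound exposure, both at room temperature | Measure: Ratio B score | Medium: Assay buffer for compound exposure, DMSO matched across wells | Compound dosing: Single-concentration screen | Probe or stimulus: K+/Tl+ depolarizing stimulus | Measured by: Kinetic FluxOR fluorescence, 10 s baseline plus 110 s post-stimulus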
KCNQ1 block = blocks the human KCNQ1 potassium channel. P51787. CHO-K1 KCNQ1, FluxOR thallium flux fluorescence; hits give high values. B-score at 10 µM. 310,000 compounds, 1.3% hits;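 active means compounds whose thallium flux B-score, printed positive for inhibition, exceeds three library SD while starting fluorescence stays within three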;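 further: channel opened by potassium depolarization with thallium stimulus after 20 min compound exposure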
KCNK9 block = human KCNK9 channel inhibition. HEK293 KCNK9, FluxOR thallium flux fluorescence; hits give low values. Q9NPC2. AID 488922. 310,000 compounds, 1.2% hits. B-score at 10 µM;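 active means ratio B-score over 3 SD below the library mean, with starting fluorescence within 5 SD of its mean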;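 further: negative B-score means less thallium flux so channel inhibition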
KCC2 mod = KCC2 (human) Cl- transport modulation; Q9H2X9; KCC2 cells, thallium flux FluoZin-2 fluorescence; B-score of Tl+ flux slope (higher = more flux/activation; lower = inhibition) at 10 µM; 190,000 compounds, 2.2% hits; AID 1456;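 active means thallium flux slope and its plate-corrected score both differing from the plate sample mean at a set confidence after two filtering rounds, in either direction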;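 further: slope of fluorescence scaled to starting intensity during 10 to 20 s after thallium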
hERG protect = compounds protecting human hERG from proarrhythmic drug block; Q12809; CHO-hERG, FluxOR thallium flux, dofetilide IC70 present; activation (rescue from dofetilide block), less the hit threshold, % at 10 µM; 310,000 compounds, 0.51% hits; AID 1511;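 active means activation above the mean of controls blocked by dofetilide plus 5 SD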;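 further: thallium influx through hERG after potassium depolarization seen as dye fluorescence rise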
Target sequence (Q12809 whole entry, looked up): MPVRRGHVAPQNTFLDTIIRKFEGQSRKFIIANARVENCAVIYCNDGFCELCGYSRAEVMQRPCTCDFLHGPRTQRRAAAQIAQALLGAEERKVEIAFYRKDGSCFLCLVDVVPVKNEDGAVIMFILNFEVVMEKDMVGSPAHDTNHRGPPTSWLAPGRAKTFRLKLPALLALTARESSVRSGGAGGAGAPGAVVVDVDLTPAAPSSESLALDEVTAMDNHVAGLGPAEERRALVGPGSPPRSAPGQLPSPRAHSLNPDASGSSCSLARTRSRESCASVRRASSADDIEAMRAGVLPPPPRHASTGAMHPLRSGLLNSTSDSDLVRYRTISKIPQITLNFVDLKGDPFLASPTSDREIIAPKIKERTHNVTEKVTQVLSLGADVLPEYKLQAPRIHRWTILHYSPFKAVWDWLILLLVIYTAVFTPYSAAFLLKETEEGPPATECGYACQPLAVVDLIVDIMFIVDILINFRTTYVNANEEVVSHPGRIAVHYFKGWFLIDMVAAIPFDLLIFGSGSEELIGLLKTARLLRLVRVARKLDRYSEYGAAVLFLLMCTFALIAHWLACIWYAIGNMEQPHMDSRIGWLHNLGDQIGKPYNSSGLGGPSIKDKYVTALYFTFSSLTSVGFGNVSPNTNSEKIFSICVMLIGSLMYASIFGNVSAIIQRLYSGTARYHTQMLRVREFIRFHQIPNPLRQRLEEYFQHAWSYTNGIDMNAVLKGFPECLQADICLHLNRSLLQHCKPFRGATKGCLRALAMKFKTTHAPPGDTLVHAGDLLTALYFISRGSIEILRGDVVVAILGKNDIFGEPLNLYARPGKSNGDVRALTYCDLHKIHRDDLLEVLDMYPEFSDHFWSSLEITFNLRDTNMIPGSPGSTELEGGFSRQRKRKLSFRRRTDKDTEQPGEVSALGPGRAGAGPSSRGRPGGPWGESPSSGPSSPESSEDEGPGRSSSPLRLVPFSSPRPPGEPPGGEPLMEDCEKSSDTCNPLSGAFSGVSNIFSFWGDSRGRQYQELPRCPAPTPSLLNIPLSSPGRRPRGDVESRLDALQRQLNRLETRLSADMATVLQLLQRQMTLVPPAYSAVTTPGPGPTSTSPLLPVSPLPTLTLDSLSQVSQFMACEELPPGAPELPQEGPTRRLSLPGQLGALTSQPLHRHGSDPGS
KCC2 sec1 = confirmation of human KCC2 transport modulators; HEK293-KCC2, thallium flux, FluoZin2 fluorescence; hits give high values; normalised thallium flux (F/F0 slope) at 10 µM; 3,700 compounds, 15% hits; shares compounds with KCC2 mod;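 active means thallium flux slope above the same plate's solvent-only control mean plus 3 SD; inconclusive means the two replicate wells disagree; inactive means no significant difference from solvent-only control wells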
KCC2 bumet counter = bumetanide-insensitive thallium flux in KCC2 cells with ouabain, counter-screen | shares compounds with KCC2 mod | HEK293-KCC2 + bumetanide/ouabain, thallium flux FluoZin2; hits give high values | normalized thallium flux at 10 µM | 3,700 compounds, 49% hits | AID 1714;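 active means thallium entry rate above the same plate's blocked-transporter control wells by more than 3 SD; inconclusive means the two repeat wells disagree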;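 further: raw slope of fluorescence over initial fluorescence between 10 and 20 s after thallium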
KCC2 sec2 = KCC2 (human) modulation, second secondary assay. shares compounds with KCC2 mod. HEK293-KCC2, thallium flux FluoZin2 fluorescence; actives lie on both sides; F/F0 rise rate, 10–20 s post-thallium. normalized thallium flux at 10 µM. 3,700 compounds, 23% hits. AID 1715;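 active means thallium flux slope more than 3 SD above or below the plate's solvent-only control mean, mostly below; inconclusive means the two repeat wells disagreed; inactive means no significant shift from solvent-only controls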;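 further: raw slope with 0.1% DMSO as baseline and bumetanide as block control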
HEK293 Tl flux = counter-screen for KCC2 modulators: effect in parental HEK293 cells. thallium flux rate (normalised fluorescence) at 10 µM. thallium flux FluoZin2, ouabain; baseline-ratio fluorescence slope, 10–20 s after thallium. AID 1716. shares compounds with KCC2 mod. 3,700 compounds, 46% hits;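 active means thallium flux rate significantly above the same plate's solvent-only control wells, beyond their mean plus 3 SD; inconclusive means the two replicate wells gave conflicting results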
KCC2 retest ouab = confirmation of human KCC2 modulators with ouabain; shares compounds with KCC2 mod; HEK293-KCC2, thallium flux FluoZin2 fluorescence; bidirectional: low = inhibitor, high = activator; raw Tl+ flux slope (below DMSO = inhibition, above = activation) at 10 µM; 3,700 compounds, 48% hits;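 active means thallium flux slope beyond 3 SD from same-plate DMSO control mean in most replicates, usually higher, sometimes lower; inconclusive means repeat tests gave conflicting results; inactive means no significant difference from controls in most replicates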;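 further: slope of initial-normalized fluorescence between seconds 10 and 20 after thallium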
HEK293 Tl flux2 = acts in parental HEK cells, second KCC2 counter-screen; shares compounds with KCC2 mod; HEK293 parental, thallium flux FluoZin-2 fluorescence slope; thallium flux slope at 10 µM; 3,700 compounds, 33% hits; AID 1718;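 active means thallium flux slope above the same plate's solvent-control mean plus 3 SD in both duplicate wells; inconclusive means duplicate wells that disagreed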;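 further: run without ouabain in cells lacking the KCC2 cotransporter; slope of fluorescence scaled to its starting value between 10 and 20 s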
An asterisk follows results filed as active; i = inactive; ? = inconclusive; / = no result shown. Only some compounds are listed: those with a hit (about 4.1% of all), similar ones and a draw of the others.

SMILES	KCNK3 block	KCNQ1 pot	KCNQ1 block	KCNK9 block	KCC2 mod	hERG protect	KCC2 sec1	KCC2 bumet counter	KCC2 sec2	HEK293 Tl flux	KCC2 retest ouab	HEK293 Tl flux2
CC(C)(C)[C@H]1COC(=O)[C@H](Cc2ccc(F)cc2)CC/C=C/C[C@@H](CC(=O)N[C@H](CO)Cc2ccccc2)C(=O)N1	i	/	/	/	/	/	/	/	/	/	/	/
CCOC(=O)c1c(-c2ccccc2)csc1NC(=O)CSc1nnnn1C	i	i	i	i	-4.7*	-9	0.0054	0.0043	0.028	0.0076	?	?
CC(=O)N1CCCc2cc(S(=O)(=O)CCC(=O)N3CCN(c4cccc(C)c4)C(C)C3)ccc21 (stereo not given)	i	i	i	i	-3.6*	-11	0.0076	0.0049	0.026	0.0073	0.018	0.01
Cc1ccc(C(C)C)c(OCCNCc2ccccc2)c1	i	i	i	i	/	-11	/	/	/	/	/	/
O=C(CSc1nccc(-c2cccs2)n1)Nc1cccc(Cl)c1	i	i	i	i	-1.4	-5	/	/	/	/	/	/
Cc1cc(NC(=O)Cc2ccccc2)nc2c1c(=O)oc1ccccc12	i	i	i	i	0.85	-11	/	/	/	/	/	/
O=C(N/N=C/c1c[nH]c2ccc(Br)cc12)c1ccccn1	i	i	i	i	0.05	-7	/	/	/	/	/	/
S=c1[nH]nc(-c2ccccn2)n1/N=C/c1ccc(Cl)c(Cl)c1	i	i	i	i	41*	-10	0.0056	0.11*	0.054*	0.041*	0.067*	0.031*
O=C(CCc1ccccc1)N1CCN(Cc2ccc(F)cc2Cl)CC1	i	i	i	i	/	-7	/	/	/	/	/	/
Cc1ccc(C)c(N(C(=O)CCC(=O)Nc2cc(C)on2)C(C(=O)NC2CCCC2)c2ccco2)c1 (stereo not given)	i	i	i	i	-4.3*	-4	?	0.0043	?	0.0067	0.015	0.009
Cc1ccc(C(=O)N2CCC3CC2c2cc(-c4ccc5c(c4)OCO5)ccc23)cc1 (stereo not given)	i	/	/	/	/	/	/	/	/	/	/	/
COc1ccc(NC2CCCN(C(=O)c3ccc(OC)cc3OC)C2)cc1 (stereo not given)	i	i	i	i	/	-5	/	/	/	/	/	/
Cn1c(-c2ccc3nc(N)sc3c2)nc2cc(N)ccc21	i	i	i	i	/	-15	?	?	0.031	0.0082	0.019	0.01
CC(=O)c1cccc(NC(=S)NC(=O)c2ccc(C)cc2Cl)c1	i	i	i	i	21*	2	0.0058	0.062*	?	0.019*	0.036*	0.019*
c1ccc(C2c3[nH]c4ccccc4c3CCN2Cc2cccn2-c2ccccn2)nc1 (stereo not given)	i	i	i	i	0.69	-19	/	/	/	/	/	/
CC(C)(C)C1CCC(=NNC(=S)Nc2cccnc2)CC1 (stereo not given)	i	i	i	i	6.8*	-1	0.0069	0.013*	0.032	0.014*	?	0.013*
CCCN(CCC)S(=O)(=O)c1ccc(C(=O)Nc2nnc(-c3cc(OC)cc(OC)c3)o2)cc1	i	i	i	i	10*	-7	0.009	0.021*	0.036	?	0.029*	0.013
CCc1cc2c(SCC#N)ncnc2s1	i	i	i	i	6.1*	-4	0.0066	0.017*	0.036	0.017*	0.027*	0.017*
COc1ccc(C2C(C(N)=O)=C(C)Nc3nc(-c4ccccc4)nn32)cc1OC (stereo not given)	i	i	i	i	5.5*	-8	0.0069	?	0.029	0.0082	0.019	?
CC(CCc1ccccc1)NC(=O)C(Cc1ccccc1)NS(=O)(=O)c1cccs1 (stereo not given)	i	i	i	i	-3.6*	-7	0.0061	0.0038	?	?	0.015*	0.0094
Cc1nc(=S)c2c([nH]1)-c1ccccc1CC21CCCCC1	i	i	i	i	77*	-7	0.02*	0.1*	0.03	0.04*	0.068*	0.011*
CCN(CC)CC#CCOC(=O)C(O)(c1ccccc1)C1CCCCC1 (stereo not given)	i	i	i	i	1.3	-8	0.0085	0.0058	0.035	0.0078	0.021	0.011
O=C(N/N=C/c1ccccc1C(=O)O)c1cccc(S(=O)(=O)N2CCCCC2)c1	i	/	/	/	/	/	/	/	/	/	/	/
COc1ccc(SC[C@H](C)CN2CC[C@H](C(C)(C)C)CCC2=O)cc1	i	/	/	/	/	/	/	/	/	/	/	/
S=c1[nH]c(-c2ccccc2)cn1/N=C/c1ccccc1Br	i	i	i	i	46*	3	?	0.066*	0.063*	0.067*	0.079*	0.047*
SMILES	KCNK3 block	KCNQ1 pot	KCNQ1 block	KCNK9 block	KCC2 mod	hERG protect	KCC2 sec1	KCC2 bumet counter	KCC2 sec2	HEK293 Tl flux	KCC2 retest ouab	HEK293 Tl flux2
O=C(c1ccccc1)c1ncc[nH]1	i	i	i	i	/	-4	/	/	/	/	/	/
COc1ccc(S(=O)(=O)NCCN2CCOCC2)c2ccccc12	i	i	i	i	/	-1	0.0095	0.0064	0.031	0.007	0.023	0.0097
S=c1nc(-c2ccccc2)oc2c1CCCC2	i	i	i	i	5.3*	-4	0.0084	0.045*	0.032	0.012*	?	0.013*
CSc1ccccc1NC(=O)c1cnc2scc(C)n2c1=O	i	i	i	i	-3.9*	-20	0.0067	0.0046	0.027*	0.0062*	?	0.0094
CN(C)CC(=O)N1c2ccccc2Sc2ccc(Cl)cc21	i	i	i	i	-0.93	-8	/	/	/	/	/	/
COc1c(C)cc(C(=O)C2CCCN(C(=O)c3cc(C)n(C)n3)C2)cc1C (stereo not given)	i	i	i	i	/	-1	/	/	/	/	/	/
O=C(Nc1nnc(-c2ccc(Cl)cc2)o1)Nc1ccccc1Cl	i	i	i	i	3.5*	-10	0.0092	0.026*	0.035	?	0.026	?
COn1c(SC(C)C)nc2ccccc2c1=O	i	i	i	i	0.23	-10	/	/	/	/	/	/
S=c1[nH]nc(C2CCCCC2)n1/N=C/c1cccs1	i	i	i	i	6.1*	-13	0.013*	0.065*	0.033	0.023*	?	?
COc1ccc(NC(=O)CN(c2ccccc2F)S(=O)(=O)c2ccc(C)cc2)c(OC)c1	i	i	i	i	/	-7	/	/	/	/	/	/
CCOc1ccc(NC(=O)c2cn(-c3ccc(OCC)cc3)c(=O)c3cc(OC)c(OC)cc23)cc1	i	i	i	i	0.0042	-10	/	/	/	/	/	/
